Experimental data as given in ChEMBL document CHEMBL1123080, “Synthesis and antiviral activity of the carbocyclic analogues of (E)-5-(2-halovinyl)-2'-deoxyuridines and (E)-5-(2-halovinyl)-2'-deoxycytidines” (1985).
In brackets after ≈: the same amount, converted by molar mass.

Legend:
Type in all cases: functional
Human alphaherpesvirus 2 [1] = experiment: Minimum inhibitory concentration (MIC) required to reduce HSV-2 strain (Lyons) induced cytopathogenicity in primary rabbit kidney cell cultures
How it was run: (§1)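 Primary rabbit kidney cell cultures were infected with virus and treated with compound. The MIC is the concentration that reduces virus-induced cytopathogenicity by 50%. Cytotoxicity was scored as microscopically visible alteration of normal cell morphology, with 400 μg/mL the highest concentration tested.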

Human alphaherpesvirus 2 [2] = experiment: Minimum inhibitory concentration (MIC) required to reduce HSV-2 strain G induced cytopathogenicity in primary rabbit kidney cell cultures; how it was run: as §1
Human alphaherpesvirus 1 [3] = experiment: Minimum inhibitory concentration (MIC) required to reduce HSV-1 strain (F) induced cytopathogenicity in primary rabbit kidney cell cultures; how it was run: as §1
Human alphaherpesvirus 1 [4] = experiment: Minimum inhibitory concentration (MIC) required to reduce HSV-1 strain McIntyre induced cytopathogenicity in primary rabbit kidney cell cultures; how it was run: as §1
Human alphaherpesvirus 1 [5] = experiment: Minimum inhibitory concentration (MIC) required to reduce Herpes simplex virus (HSV-1) KOS strain induced cytopathogenicity in primary rabbit kidney cell cultures; how it was run: as §1
Human alphaherpesvirus 1 [6] = experiment: Minimum inhibitory concentration (MIC) required to reduce thymidine kinase deficient HSV-1 induced cytopathogenicity in primary rabbit kidney cell cultures
How it was run: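 The virus was a dThd kinase-deficient mutant of HSV-1 strain B2006, passaged several times in primary rabbit kidney cells. The MIC is the concentration that reduces cytopathogenicity by 50% in primary rabbit kidney cell cultures. Cytotoxicity was scored by microscopic cell morphology, up to 400 μg/mL.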

L1210 [7] = experiment: Minimum inhibitory concentration (MIC) required to inhibit proliferation of murine leukemia L1210 (TK-); settings: Mus musculus
How it was run: (§2)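 Cell proliferation assay. Cultures were exposed to compound during their linear growth phase, and growth was monitored. The MIC is the concentration that inhibits cell proliferation by 50%.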

L1210 [8] = experiment: Minimum inhibitory concentration (MIC) required to inhibit proliferation of murine leukemia L1210 (wild type); settings: Mus musculus; how it was run: as §2
Rattus norvegicus = organism: Rattus norvegicus; experiment: Minimum inhibitory concentration (MIC) required to inhibit proliferation of Novikoff rat hepatoma; how it was run: as §2
Homo sapiens = organism: Homo sapiens; experiment: Minimum inhibitory concentration (MIC) required to inhibit proliferation of human lymphoblast Raji; how it was run: as §2
[9] = tested on: Vesicular stomatitis virus; experiment: Minimum inhibitory concentration (MIC) required to reduce vesicular stomatis virus induced cytopathogenicity in primary rabbit kidney cell cultures; how it was run: as §1
Mus musculus [10] = experiment: The survival rate was evaluated for its effect of systemic treatment on NMRI mice infected intraperitoneally with HSV-1 (KOS) when administered perorally
How it was run: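 Mice were infected intraperitoneally with HSV-1 (KOS). Compound was given at 100 mg/kg per day from day 0 to day 4 postinfection, as a 2 mg/mL suspension in water by gavage once daily. Survivors were counted at day 20 postinfection.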

Mus musculus [11] = organism: Mus musculus; experiment: The survival rate was evaluated for its effect of systemic treatment on hairless (hr/hr) mice infected intracutaneously with HSV-1 (KOS) at percent concentration of 0.3
Mus musculus [12] = organism: Mus musculus; experiment: The survival rate was evaluated for its effect of systemic treatment on hairless (hr/hr) mice infected intracutaneously with HSV-1 (KOS) at percent concentration of 1
Mus musculus [13] = organism: Mus musculus; experiment: The survival rate was evaluated for its effect of systemic treatment on hairless (hr/hr) mice infected intracutaneously with HSV-1 (KOS) at percent concentration of 3
Mus musculus [14] = experiment: The survival rate was evaluated for its effect of systemic treatment on NMRI mice infected intraperitoneally with HSV-1 (KOS) when administered intraperitoneally
How it was run: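 Mice were infected intraperitoneally with HSV-1 (KOS). Compound was given at 100 mg/kg per day from day 0 to day 4 postinfection, intraperitoneally, at 1 mg/mL in physiological saline with 10% propylene glycol, twice daily. Survivors were counted at day 20 postinfection.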

## O=c1[nH]c(=O)n(C2CC(O)C(CO)C2)cc1/C=C/I (stereo not drawn)
Human alphaherpesvirus 2 [1]
  MIC50: 7 µg/mL (≈ 18.5 µM)
Human alphaherpesvirus 2 [2]
  MIC50: 2 µg/mL (≈ 5.29 µM)
Human alphaherpesvirus 1 [3]
  MIC50: 0.1 µg/mL (≈ 0.264 µM)
Human alphaherpesvirus 1 [4]
  MIC50: 0.07 µg/mL (≈ 0.185 µM)
Human alphaherpesvirus 1 [5]
  MIC50: 0.07 µg/mL (≈ 0.185 µM)
Human alphaherpesvirus 1 [6]
  MIC50: > 400 µg/mL
L1210 [7]
  MIC50: > 200 µg/mL
L1210 [8]
  MIC50: > 200 µg/mL
Rattus norvegicus
  MIC50: > 200 µg/mL
Homo sapiens
  MIC50: > 200 µg/mL
[9]
  MIC50: > 400 µg/mL

## NC1NC(=O)N([C@H]2C[C@H](O)[C@@H](CO)O2)C=C1/C=C/Br (stereo partly drawn)
Human alphaherpesvirus 2 [1]
  MIC50: 9 µg/mL (≈ 26.9 µM)
Human alphaherpesvirus 2 [2]
  MIC50: 7 µg/mL (≈ 20.9 µM)
Human alphaherpesvirus 1 [3]
  MIC50: 0.07 µg/mL (≈ 0.209 µM)
Human alphaherpesvirus 1 [4]
  MIC50: 0.06 µg/mL (≈ 0.18 µM)
Human alphaherpesvirus 1 [5]
  MIC50: 0.07 µg/mL (≈ 0.209 µM)
[9]
  MIC50: > 400 µg/mL

## O=c1[nH]c(=O)n([C@H]2C[C@H](O)[C@@H](CO)O2)cc1I [IDOXURIDINE]
Human alphaherpesvirus 2 [1]
  MIC50: 0.2 µg/mL (≈ 0.565 µM)
Human alphaherpesvirus 2 [2]
  MIC50: 0.7 µg/mL (≈ 1.98 µM)
Human alphaherpesvirus 1 [3]
  MIC50: 0.2 µg/mL (≈ 0.565 µM)
Human alphaherpesvirus 1 [4]
  MIC50: 0.2 µg/mL (≈ 0.565 µM)
Human alphaherpesvirus 1 [5]
  MIC50: 0.2 µg/mL (≈ 0.565 µM)
Human alphaherpesvirus 1 [6]
  MIC50: > 400 µg/mL
L1210 [7]
  MIC50: > 500 µg/mL
L1210 [8]
  MIC50: 35.6 µg/mL (≈ 101 µM)
Rattus norvegicus
  MIC50: 5.5 µg/mL (≈ 15.5 µM)
Homo sapiens
  MIC50: 4.7 µg/mL (≈ 13.3 µM)
[9]
  MIC50: > 400 µg/mL

## O=c1[nH]c(=O)n([C@@H]2C[C@H](CO)[C@@H](O)C2)cc1I
Human alphaherpesvirus 2 [1]
  MIC50: 20 µg/mL (≈ 56.8 µM)
Human alphaherpesvirus 2 [2]
  MIC50: 40 µg/mL (≈ 114 µM)
Human alphaherpesvirus 1 [3]
  MIC50: 0.2 µg/mL (≈ 0.568 µM)
Human alphaherpesvirus 1 [4]
  MIC50: 0.2 µg/mL (≈ 0.568 µM)
Human alphaherpesvirus 1 [5]
  MIC50: 0.2 µg/mL (≈ 0.568 µM)
Human alphaherpesvirus 1 [6]
  MIC50: > 400 µg/mL
L1210 [7]
  MIC50: > 200 µg/mL
L1210 [8]
  MIC50: > 200 µg/mL
Rattus norvegicus
  MIC50: 22.8 µg/mL (≈ 64.7 µM)
Homo sapiens
  MIC50: > 200 µg/mL
[9]
  MIC50: > 400 µg/mL

## O=c1[nH]c(=O)n([C@H]2C[C@H](O)[C@@H](CO)O2)cc1/C=C/I
Human alphaherpesvirus 2 [1]
  MIC50: 2 µg/mL (≈ 5.26 µM)
Human alphaherpesvirus 2 [2]
  MIC50: 2 µg/mL (≈ 5.26 µM)
Human alphaherpesvirus 1 [3]
  MIC50: 0.02 µg/mL (≈ 0.0526 µM)
Human alphaherpesvirus 1 [4]
  MIC50: 0.02 µg/mL (≈ 0.0526 µM)
Human alphaherpesvirus 1 [5]
  MIC50: 0.007 µg/mL (≈ 0.0184 µM)
Human alphaherpesvirus 1 [6]
  MIC50: > 10 µg/mL
L1210 [7]
  MIC50: 5.1 µg/mL (≈ 13.4 µM)
L1210 [8]
  MIC50: 16.3 µg/mL (≈ 42.9 µM)
Rattus norvegicus
  MIC50: 4.6 µg/mL (≈ 12.1 µM)
Homo sapiens
  MIC50: 21.1 µg/mL (≈ 55.5 µM)
[9]
  MIC50: > 400 µg/mL

## O=c1[nH]c(=O)n([C@H]2C[C@@H](CO)[C@H](O)C2)cc1/C=C/Br
Human alphaherpesvirus 2 [1]
  MIC50: 7 µg/mL (≈ 21.1 µM)
Human alphaherpesvirus 2 [2]
  MIC50: 20 µg/mL (≈ 60.4 µM)
Human alphaherpesvirus 1 [3]
  MIC50: 0.07 µg/mL (≈ 0.211 µM)
Human alphaherpesvirus 1 [4]
  MIC50: 0.04 µg/mL (≈ 0.121 µM)
Human alphaherpesvirus 1 [5]
  MIC50: 0.07 µg/mL (≈ 0.211 µM)
Human alphaherpesvirus 1 [6]
  MIC50: > 400 µg/mL
L1210 [7]
  MIC50: > 200 µg/mL
L1210 [8]
  MIC50: > 200 µg/mL
Mus musculus [10]
  Survival rate: 0
Mus musculus [11]
  Survival rate: 0
Mus musculus [12]
  Survival rate: 0
Mus musculus [13]
  Survival rate: 2
Rattus norvegicus
  MIC50: > 200 µg/mL
Homo sapiens
  MIC50: > 200 µg/mL
[9]
  MIC50: > 400 µg/mL
Mus musculus [14]
  Survival rate: 3

## Nc1nc(=O)n(C2CC(O)C(CO)C2)cc1/C=C/Br (stereo not drawn)
Human alphaherpesvirus 2 [1]
  MIC50: 20 µg/mL (≈ 60.6 µM)
Human alphaherpesvirus 2 [2]
  MIC50: 20 µg/mL (≈ 60.6 µM)
Human alphaherpesvirus 1 [3]
  MIC50: 0.1 µg/mL (≈ 0.303 µM)
Human alphaherpesvirus 1 [4]
  MIC50: 0.2 µg/mL (≈ 0.606 µM)
Human alphaherpesvirus 1 [5]
  MIC50: 0.2 µg/mL (≈ 0.606 µM)
Human alphaherpesvirus 1 [6]
  MIC50: > 400 µg/mL
[9]
  MIC50: > 400 µg/mL
